The text below walks through data of ChEMBL document CHEMBL2311453, “Tetrahydropyrroloquinolinone type dual inhibitors of aromatase/aldosterone synthase as a novel strategy for breast cancer patients with elevated cardiovascular risks” (J Med Chem, 2013).

Data set [1] concerns V79MZh. The experiment in a line: Selectivity factor, ratio of IC50 for human CYP11B1 to IC50 for human CYP11B2 expressed in hamster V79MZh cells. It is filed as cell-based. Summed up: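 SF calculated as IC50(CYP11B1)/IC50(CYP11B2). Both IC50s come from V79MZh hamster fibroblasts expressing the human enzyme, with [1,2-³H]-11-deoxycorticosterone at 100 nM as substrate.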
Data set [2] addresses T1, Cytochrome P450 11B2, mitochondrial (Homo sapiens, UniProt P19099).
T1 sequence (P19099 whole entry): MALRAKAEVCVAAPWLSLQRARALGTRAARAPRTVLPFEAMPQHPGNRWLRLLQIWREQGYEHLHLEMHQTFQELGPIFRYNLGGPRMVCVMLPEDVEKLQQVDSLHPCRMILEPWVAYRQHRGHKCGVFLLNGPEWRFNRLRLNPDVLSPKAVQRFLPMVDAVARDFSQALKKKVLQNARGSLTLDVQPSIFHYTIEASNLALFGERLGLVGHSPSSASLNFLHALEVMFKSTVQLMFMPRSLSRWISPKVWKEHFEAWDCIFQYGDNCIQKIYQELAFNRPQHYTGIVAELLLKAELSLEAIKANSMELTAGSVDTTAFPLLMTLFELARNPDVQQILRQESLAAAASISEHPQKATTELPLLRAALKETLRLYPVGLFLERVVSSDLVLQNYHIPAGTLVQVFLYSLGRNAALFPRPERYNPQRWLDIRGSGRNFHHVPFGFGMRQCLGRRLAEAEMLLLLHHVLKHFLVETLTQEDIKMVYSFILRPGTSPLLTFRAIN
As to the kind of experiment: Inhibition of human CYP11B2 expressed in hamster V79MZh cells using [1,2-3H]-11-deoxy-corticosterone as substrate. In kind it is cell-based. In outline:
(§1)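 V79MZh hamster fibroblasts stably expressing human CYP11B1 or CYP11B2, incubated with [1,2-³H]-11-deoxycorticosterone (100 nM) and inhibitor at varying concentrations. IC50 taken as mean of at least three experiments (relative SD under 25%).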

Data set [3] concerns the target T2, Cytochrome P450 11B1, mitochondrial (Homo sapiens, UniProt P15538).
T2 sequence (P15538 whole entry): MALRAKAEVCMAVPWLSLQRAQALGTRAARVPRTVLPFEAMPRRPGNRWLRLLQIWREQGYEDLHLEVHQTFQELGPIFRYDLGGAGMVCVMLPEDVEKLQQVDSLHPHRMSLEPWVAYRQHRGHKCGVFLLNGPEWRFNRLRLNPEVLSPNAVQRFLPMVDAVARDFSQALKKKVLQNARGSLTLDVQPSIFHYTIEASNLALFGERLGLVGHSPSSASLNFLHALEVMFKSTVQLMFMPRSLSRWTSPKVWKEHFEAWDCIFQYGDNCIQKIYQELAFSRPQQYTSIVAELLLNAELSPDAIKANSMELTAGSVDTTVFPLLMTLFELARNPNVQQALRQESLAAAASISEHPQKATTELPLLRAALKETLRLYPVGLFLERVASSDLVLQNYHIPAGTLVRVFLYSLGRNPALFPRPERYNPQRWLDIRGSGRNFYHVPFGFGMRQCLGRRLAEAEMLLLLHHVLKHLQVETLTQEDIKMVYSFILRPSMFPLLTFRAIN
The experiment in a line: Inhibition of human CYP11B1 expressed in hamster V79MZh cells using [1,2-3H]-11-deoxy-corticosterone as substrate. It is filed as cell-based. In outline: as §1

For data set [4], the target named is T3, CYP17 (Homo sapiens, UniProt P05093).
T3 sequence (P05093 whole entry): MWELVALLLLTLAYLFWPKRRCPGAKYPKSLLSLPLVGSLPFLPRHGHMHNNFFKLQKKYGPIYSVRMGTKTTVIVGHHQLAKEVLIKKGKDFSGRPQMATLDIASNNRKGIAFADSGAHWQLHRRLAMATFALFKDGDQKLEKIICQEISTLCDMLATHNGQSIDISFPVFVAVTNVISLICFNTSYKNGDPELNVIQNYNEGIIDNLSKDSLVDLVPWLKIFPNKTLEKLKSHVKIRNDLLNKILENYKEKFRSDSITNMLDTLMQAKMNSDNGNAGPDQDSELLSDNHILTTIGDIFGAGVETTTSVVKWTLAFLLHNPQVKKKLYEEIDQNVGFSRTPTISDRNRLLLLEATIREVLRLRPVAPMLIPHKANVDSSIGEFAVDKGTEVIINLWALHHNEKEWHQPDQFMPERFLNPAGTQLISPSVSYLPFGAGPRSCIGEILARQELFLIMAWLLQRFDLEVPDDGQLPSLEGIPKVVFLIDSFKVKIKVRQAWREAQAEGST
The experiment in a line: Inhibition of human CYP17 expressed in Escherichia coli using progesterone as substrate at 2 uM. To be noted: probe progesterone. In outline: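 Enzyme source was the 90000g sediment of E. coli coexpressing human CYP17 and cytochrome P450 reductase. Progesterone substrate at 25 μM, NADPH cofactor, inhibitor at 2 μM. Percent inhibition is the mean of at least two experiments (SD under 10%).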

Data set [5] deals with T4, Aromatase (Homo sapiens, UniProt P11511).
T4 sequence (P11511 whole entry): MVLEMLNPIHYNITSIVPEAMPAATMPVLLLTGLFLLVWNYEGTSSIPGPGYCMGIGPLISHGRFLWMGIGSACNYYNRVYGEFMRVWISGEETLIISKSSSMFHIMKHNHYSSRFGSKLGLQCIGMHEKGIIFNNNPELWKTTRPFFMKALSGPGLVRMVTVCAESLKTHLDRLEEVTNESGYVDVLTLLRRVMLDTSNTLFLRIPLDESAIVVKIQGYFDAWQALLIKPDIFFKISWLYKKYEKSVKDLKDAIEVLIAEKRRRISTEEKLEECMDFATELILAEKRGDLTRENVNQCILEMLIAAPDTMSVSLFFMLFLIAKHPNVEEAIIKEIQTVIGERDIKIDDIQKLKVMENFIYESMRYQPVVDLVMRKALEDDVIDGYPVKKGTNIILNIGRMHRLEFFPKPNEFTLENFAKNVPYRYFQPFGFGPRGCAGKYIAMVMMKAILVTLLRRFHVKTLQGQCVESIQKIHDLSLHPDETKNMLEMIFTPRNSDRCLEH
The experiment in a line: Inhibition of human CYP19 using [1beta-3H]androstenedione as substrate by 3H2O method.

Molecules are shown by their SMILES. Where only a bound is given, the exact number is not on record here.

What is called IC50 is the concentration that inhibits the measured activity by half. A higher IC50 goes with weaker potency. The inhibition is how much of the control response was suppressed. For the molecule `O=C1CCc2cc(Cc3cccnc3)cc3c2N1CC3`, the Ratio IC50 in data set [1] worked out at 0.2. Moreover, the IC50 in data set [2] was 74 nM; in data set [3], 16 nM; in data set [5], 3340 nM. This molecule also yielded an inhibition at 2 µM in data set [4] below 3%.
Consider `Cc1cccc(C(c2cccnc2)c2cc3c4c(c2)CCN4C(=O)CC3)c1` (stereo not given), for which the Ratio IC50 in data set [1] was below 0.2. The IC50 is above 5000 nM in data set [2], 1220 nM in data set [3] and above 5000 nM in data set [5].
`C=C(c1cccnc1)c1cc2c3c(c1)CCN3C(=O)CC2`: the Ratio IC50 in data set [1] stood at 0.1. Besides, the figures for the half-maximal inhibitory concentration (IC50) in data set [2], in data set [3] and in data set [5] were 468 nM, 41 nM and above 5000 nM, respectively. This molecule also displayed an inhibition at 2 µM in data set [4] below 3%.
Turning to `O=C1CCc2cc(Cc3ccncc3)cc3c2N1CC3`, the Ratio IC50 in data set [1] amounted to 1.1. The IC50 was found to be 204 nM in data set [2], 224 nM in data set [3] and 2130 nM in data set [5]. For the same molecule, the inhibition at 2 µM in data set [4] is 8%.
For the molecule `O=C1CCc2cc(C(O)(c3ccccc3)c3ccncc3)cc3c2N1CC3` (stereo not given), the Ratio IC50 in data set [1] came out at 8.8. The figures for the IC50 in data set [2], in data set [3] and in data set [5] were 85 nM, 745 nM and 105 nM, respectively. In data set [4], testing at 2 µM gave an inhibition of 43%.
The like results for `COc1cccc(C(c2ccncc2)c2cc3c4c(c2)CCN4C(=O)CC3)c1` (stereo not given) were, in that order, 18, 139 nM, 2540 nM, 59 nM and 50%.
As to `Cc1cccc(C(c2ccncc2)c2cc3c4c(c2)CCN4C(=O)CC3)c1` (stereo not given), the Ratio IC50 in data set [1] amounted to 33. The figures for the half-inhibitory concentration (IC50) in data set [2], in data set [3] and in data set [5] were 41 nM, 1340 nM and 32 nM, respectively. In addition, the inhibition at 2 µM in data set [4] was 46%.
Consider `CC(c1ccncc1)c1cc2c3c(c1)CCN3C(=O)CC2` (stereo not given), for which the Ratio IC50 in data set [1] worked out at 1.9. In addition, the IC50 stood at 74 nM in data set [2], 140 nM in data set [3] and 1500 nM in data set [5].
For the molecule `COc1ccc(C(c2ccncc2)c2cc3c4c(c2)CCN4C(=O)CC3)cc1` (stereo in doubt; 3k) [listing 1 of 2 here], in data set [1], the Ratio IC50 worked out at 16.
`O=C1CCc2cc(C(c3ccccc3)c3ccncc3)cc3c2N1CC3` (stereo not given): the Ratio IC50 in data set [1] was 14. Besides, the IC50 in data set [2] amounted to 390 nM; in data set [3], 5400 nM; in data set [5], 880 nM.
In the case of `CC(C)C(c1ccncc1)c1cc2c3c(c1)CCN3C(=O)CC2` (stereo not given), in data set [1], the Ratio IC50 came out at 1.9. Further, the figures for the IC50 in data set [2], in data set [3] and in data set [5] were 750 nM, 1420 nM and 889 nM, respectively.
The like results for `O=C1CCc2cc(C(c3ccncc3)c3cccc(F)c3)cc3c2N1CC3` (stereo not given) were, in that order, 6, 88 nM, 532 nM and 74 nM.
`COc1ccc(C(c2ccncc2)c2cc3c4c(c2)CCN4C(=O)CC3)cc1` (single isomer, unassigned; (+)) [listing 1 of 2 here]: the Ratio IC50 in data set [1] stood at 37.
With `O=C1CCc2cc(C(c3ccncc3)c3cccc(Cl)c3)cc3c2N1CC3` (stereo not given), the Ratio IC50 in data set [1] stood at 13. Further, the IC50 in data set [2] stood at 51 nM; in data set [3], 646 nM; in data set [5] it was 19 nM. The molecule further yielded an inhibition at 2 µM in data set [4] of 58%.
The like results for `CC(c1cccnc1)c1cc2c3c(c1)CCN3C(=O)CC2` (stereo not given) were, in that order, 0.1, 37 nM, 4 nM, above 5000 nM and below 3%.
`O=C1CCc2cc(C(c3cccnc3)c3cccc(Cl)c3)cc3c2N1CC3` (stereo not given): in data set [1], the Ratio IC50 was below 0.1. For the same molecule, the IC50 is above 5000 nM in data set [2], 36 nM in data set [3] and 1350 nM in data set [5].
Take `O=C1CCc2cc(C(c3ccc(F)cc3)c3cccnc3)cc3c2N1CC3` (stereo not given): the Ratio IC50 in data set [1] was found to be 0.1. The IC50 in data set [2] stood at 587 nM; in data set [3], 78 nM; in data set [5] it was 140 nM.
The like results for `O=C1CCc2cc(C(O)c3cccnc3)cc3c2N1CC3` (stereo not given) were, in that order, below 0.1, above 5000 nM, 750 nM and above 5000 nM.
As for `COc1ccc(C(c2ccncc2)c2cc3c4c(c2)CCN4C(=O)CC3)cc1` (single isomer, unassigned; (+)) [listing 2 of 2 here], the IC50 was found to be 46 nM in data set [2], 1690 nM in data set [3] and 273 nM in data set [5].
As for `O=C1CCc2cc(C(c3ccncc3)c3cc(C(F)(F)F)cc(C(F)(F)F)c3)cc3c2N1CC3` (stereo not given), in data set [1], the Ratio IC50 was above 3. Further, the IC50 in data set [2] is 1580 nM; in data set [3] it was above 5000 nM; in data set [5] it was 246 nM.
Take `N#Cc1ccc(C(c2ccc(C#N)cc2)n2cncn2)cc1` [LETROZOLE]: the IC50 stood at 1420 nM in data set [2] and 2620 nM in data set [3]. The molecule further displayed an inhibition at 2 µM in data set [4] of 7%.
The molecule `N#Cc1ccc(C2CCCc3cncn32)cc1` (stereo not given) [FADROZOLE] had an inhibition at 2 µM in data set [4] below 3%.
In the case of `COc1ccc(C(c2ccncc2)c2cc3c4c(c2)CCN4C(=O)CC3)cc1` (single isomer, unassigned; (-)) [listing 1 of 2 here], the IC50 in data set [2] came to 74 nM; in data set [3], 511 nM; in data set [5], 92 nM.
For `COc1ccc(C(c2ccncc2)c2cc3c4c(c2)CCN4C(=O)CC3)cc1` (single isomer, unassigned; (-)) [listing 2 of 2 here], the Ratio IC50 in data set [1] came out at 6.9.
As to `O=C1CCc2cc(C(c3ccncc3)C3CCCCC3)cc3c2N1CC3` (stereo not given), the Ratio IC50 in data set [1] was above 4. In addition, the IC50 in data set [2] was 1290 nM; in data set [3], above 5000 nM; in data set [5] it was 74 nM.
On to `COc1ccc(C(c2ccncc2)c2cc3c4c(c2)CCN4C(=O)CC3)cc1` (stereo in doubt; 3k) [listing 2 of 2 here], for which the concentration for half-maximal inhibition (IC50) in data set [2] amounted to 52 nM; in data set [3], 810 nM; in data set [5], 124 nM. Testing at 2 µM in data set [4] gave an inhibition of 53%.
For `COc1ccccc1C(c1cccnc1)c1cc2c3c(c1)CCN3C(=O)CC2` (stereo not given), the Ratio IC50 in data set [1] was below 0.3. Also, the IC50 in data set [2] is above 5000 nM; in data set [3] it was 2270 nM; in data set [5], 3660 nM.
The like results for `O=C1CCc2cc(C(c3ccccc3)c3cccnc3)cc3c2N1CC3` (stereo not given) were, in that order, 0.5, 132 nM, 68 nM and 2130 nM.
